The nature of data set [1]: Inhibition of Saccharomyces cerevisiae alpha-glucosidase using PNPG as substrate incubated for 10 mins by spectrophotometric method.
Data set [2] has as its target T1, Tissue alpha-L-fucosidase (Bos taurus, UniProt Q2KIM0).
T1 sequence (Q2KIM0 whole entry): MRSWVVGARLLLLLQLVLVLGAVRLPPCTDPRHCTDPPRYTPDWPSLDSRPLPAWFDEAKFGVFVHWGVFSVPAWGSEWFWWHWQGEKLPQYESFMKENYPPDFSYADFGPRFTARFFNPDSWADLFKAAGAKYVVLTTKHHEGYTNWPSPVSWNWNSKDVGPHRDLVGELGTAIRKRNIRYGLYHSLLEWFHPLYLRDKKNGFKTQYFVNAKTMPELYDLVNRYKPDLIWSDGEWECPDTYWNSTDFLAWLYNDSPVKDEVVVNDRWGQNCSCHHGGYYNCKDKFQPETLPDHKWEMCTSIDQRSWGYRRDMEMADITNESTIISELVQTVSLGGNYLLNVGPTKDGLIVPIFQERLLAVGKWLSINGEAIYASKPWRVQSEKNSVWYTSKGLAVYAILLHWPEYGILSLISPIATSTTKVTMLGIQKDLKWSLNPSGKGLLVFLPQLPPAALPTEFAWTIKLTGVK
Put plainly: Inhibition of bovine kidney alpha-fucosidase using […] as substrate incubated for 10 mins by spectrophotometric method.

Data set [3] can be described thus: Competitive inhibition of Saccharomyces cerevisiae alpha-glucosidase using PNPG as substrate incubated for 10 mins by Lineweaver-Burk plot analysis. A digest of the protocol: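 Yeast α-glucosidase kinetics used pNPG at 1, 2, 3, 4 and 5 mM without inhibitor or with inhibitor at 2 and 10 μM, at 37 °C. Absorbance read at 420 nm. Mode of inhibition came from Km/Vmax changes on Lineweaver–Burk double-reciprocal plots; Ki derived […].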

The subject of data set [4] is Saccharomyces cerevisiae. As to the kind of experiment: Binding affinity to Saccharomyces cerevisiae alpha-glucosidase assessed as decrease in fluorescence intensity at 6.25 to 25 ng/ml after 30 mins by spectrofluorometric method. Particulars: dose 6.25-25 ng/ml. A digest of the protocol: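 Yeast α-glucosidase (1.5 U) was pretreated with compound at 6.25 and 25 ng/ml for 30 min at 37 °C. Intrinsic Trp fluorescence was excited at 295 nm and the emission (peak 330 nm) recorded at 298 K. Quenching was scored against free enzyme.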

Data set [5] concerns Saccharomyces cerevisiae. As to the kind of experiment: Binding affinity to Saccharomyces cerevisiae alpha-glucosidase assessed as protein with alpha-helical structure at 0.64 ug/ml by CD spectroscopic method (reference value: 5.3%). Particulars: dose 0.64 µg/ml. An outline of the steps:
(§1)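 Compound was added at different concentrations to yeast α-glucosidase (30 U/ml). CD spectra were taken with 3 accumulations (negative bands at 209 and 222 nm). α-Helix and β-sheet content were estimated with secondary-structure estimation software.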

The test system of data set [6] is Saccharomyces cerevisiae. Put plainly: Binding affinity to Saccharomyces cerevisiae alpha-glucosidase assessed as protein with beta-sheet structure at 0.32 ug/ml by CD spectroscopic method (reference value: 68%). Particulars: dose 0.32 µg/ml. A digest of the protocol: as §1
A short description of data set [7]: Drug recovery in mouse plasma at 10 uM after 6 hrs by LC-MS/MS analysis. It counts as ADME, cell-free. Particulars: read-out: Drug recovery. A digest of the protocol:
(§2)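 Equilibrium dialysis: plasma with compound at 10 μM final on one side, 100 mM sodium phosphate pH 7.4 on the other. Equilibrated at 37 ± 1 °C for 6 h with shaking at 500 rpm. Both sides were sampled, proteins precipitated with organic solvent, and supernatants analysed by LC-MS/MS.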

Data set [8] in a line: Thermodynamic solubility of compound in phosphate buffer at 1 mg/ml at pH 7.4 after 24 hrs by HPLC analysis. It counts as physicochemical. The settings on record: read-out: Therm_solubility. A digest of the protocol:
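1 mg compound incubated in 1 mL phosphate buffer saline (pH 7.4) for 24 h with vortexing at 500 rpm. Samples were then centrifuged and the supernatant injected into HPLC to quantify dissolved compound.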

Data set [9] is described as follows: Permeability of compound at pH 7.4 after 4 hrs by GIT PAMPA method. It counts as ADME. Particulars: read-out: permeability. An outline of the steps: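 GIT PAMPA: compound in the donor plate at pH 7.4, with GIT-0 lipid coated on the acceptor membrane and sink buffer in the acceptor plate. Incubated 4 h; donor and acceptor aliquots were read by UV to give permeability.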

Data set [10] deals with Cytochrome P450 (Homo sapiens, UniProt P04798+P05177+P05181+P08684+P10632+P10635+P11509+P11712+P13584+P20813+P20815+P20853+P24462+P24903+P33260+P33261+P51589+P78329+P98187+Q02928+Q08477+Q16678+Q16696+Q5TCH4+Q6VVX0+Q7Z449+Q8TAV3+Q96SQ9+Q9HB55). Put plainly: Stability in human liver microsomes assessed as CYP450-mediated drug degradation by measuring proportion of compound metabolised at 1 uM up to 60 mins in presence of NADPH by LC-MS/MS analysis. In kind it is ADME. Particulars: read-out: Drug degradation. A digest of the protocol:
(§3)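 Liver microsomes (1.0 mg protein/mL) were incubated with compound at 1 μM; reactions were started with 1 mM NADPH. No-NADPH incubations (0 and 60 min) served as stability controls. Reactions were stopped at 0, 5, 15, 30 and 60 min with ice-cold acetonitrile containing internal standard, then centrifuged. Parent loss was tracked by LC-MS/MS.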

The nature of data set [11]: Half life in mouse liver microsomes at 1 uM up to 60 mins in presence of NADPH by LC-MS/MS analysis. It counts as ADME, Microsome. An outline of the steps:
as §3

Data set [12] can be described thus: Intrinsic clearance in human liver microsomes at 1 uM up to 60 mins in presence of NADPH by LC-MS/MS analysis. Particulars: 1 h. It counts as ADME, Microsome. A digest of the protocol: as §3
Data set [13] in a line: Clearance in mouse. In kind it is ADME, organism-based. The settings on record: in vivo.
A short description of data set [14]: Clearance in rat. The settings on record: in vivo. In kind it is ADME.
Data set [15] in a line: Clearance in human. It counts as ADME. An outline of the steps:
as §3

A short description of data set [16]: Protein binding in mouse plasma assessed as bound fraction at 10 uM after 6 hrs by LC-MS/MS analysis. In kind it is ADME, cell-free. The settings on record: read-out: PPB (converted). A digest of the protocol:
as §2

The nature of data set [17]: Drug recovery in rat plasma at 10 uM after 6 hrs by LC-MS/MS analysis. In kind it is ADME, cell-free. Particulars: read-out: Drug recovery. A digest of the protocol: as §2
Data set [18] in a line: Drug recovery in human plasma at 10 uM after 6 hrs by LC-MS/MS analysis. In kind it is ADME, cell-free. The settings on record: read-out: Drug recovery. A digest of the protocol:
as §2

For data set [19], the system named is BRIN-BD11. As to the kind of experiment: Induction of rat BRIN-BD11 cell proliferation at 1 uM after 24 hrs by MTT assay. In kind it is functional. A digest of the protocol: (§4)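 BRIN-BD11 rat β-cells were seeded at 10^4 cells/well in RPMI and left overnight. They were exposed 24 h to compound at 100, 30, 10, 3, 1, 0.3 and 0.1 μM. MTT (5 mg/ml stock) was added for 90 min at 37 °C, formazan dissolved in DMSO, and absorbance read at 560 nm.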

Data set [20] in a line: Cytotoxicity against rat BRIN-BD11 cells assessed as reduction in cell viability at >=10 uM after 24 hrs by MTT assay. Particulars: brin-bd11, 24 h. It counts as cell-based. A digest of the protocol:
as §4

For data set [21], the system named is Saccharomyces cerevisiae. As to the kind of experiment: Potency index, ratio of acarbose IC50 to test compound IC50 for inhibition of Saccharomyces cerevisiae alpha-glucosidase using PNPG as substrate incubated for 10 mins by spectrophotometric method.

pIC50, pKi: −log10 of the molar value. In brackets after ≈: the same amount, converted by molar mass. Activity calls are given as the source filed them. No cut-off for these calls is given here.

Results on one compound are retold here after ChEMBL document CHEMBL4680156, “Discovery of novel pyrido-pyrrolidine hybrid compounds as alpha-glucosidase inhibitors and alternative agent for control of type 1 diabetes” (Eur J Med Chem, 2020).

For `CCOC(=O)c1ccc(-n2c(/C=C3\OC(=O)c4c3cc(C)[nH]c4=O)ccc2CO)cc1`, the pIC50 was 6.25 in data set [1] and 4.52 in data set [2]. Further, in [3], the pKi was 4.52. Besides, the result in data set [4] and in data set [19] was Active. In addition, the Activity in data set [5] was 6.6%; in data set [6] it was 63%; in data set [20] it was “Toxic”. The remaining at 6 h, 10 µM in data set [7] was found to be 15%; in [17], 1.95%; in data set [18], 56.7%. In [8], the solubility thermodynamic at 24 h worked out at 0.1 µg/mL (≈ 0.238 µM). For the same compound, in data set [9], the Papp at 4 h came out at 15 ×10⁻⁶ cm/s. Also, the metabolised at 1 h, 1 µM in [10] was found to be 96.3%. Moreover, the half-life at 1 µM in [11] was 9 min. For the same compound, the CLint in data set [12] amounted to 54.8 µL/min/mg. Further, the clearance in data set [13] came to 60.3 mL/min/kg; in data set [14], 35.2 mL/min/kg; in data set [15], 15.1 mL/min/kg. Moreover, in [16], the fraction unbound at 6 h, 10 µM is 0.0899. In addition, the Ratio IC50 in data set [21] is 4.
